Experimental data: ChEMBL document CHEMBL1143361, “Tetracyclic indole inhibitors of hepatitis C virus NS5B-polymerase” (Bioorg Med Chem Lett, 2009)
Blank lines part the entries; values can stand above or below the compound they belong to. Activity calls are given as the source filed them. No cut-off for these calls is given here.

Tests used:
[1] = Inhibition of HCV NS5B Cdelta21 in presence of heterogenic template RNA; design: species or system Hepacivirus hominis
In short: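 Purified NS5B enzyme (C-terminal 21-residue deletion) assayed with heterogenic template RNA. IC50 is the mean of at least two experiments.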

[2] = system: Hepatitis C virus; test: Antiviral activity against Hepatitis C virus infected in human HUH7 cells by replicon assay; format: functional, organism-based, Hepacivirus hominis; conditions: Huh-7
In short: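 Subgenomic HCV RNA replicon in HUH-7 cells, adapted from the Bartenschlager procedure, run in 10% fetal calf serum unless otherwise stated. EC50 is the mean of at least two experiments.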

[3] = Protein binding in human plasma; format: ADME, cell-free; conditions: read-out: PPB (converted)
[4] = AUC in rat; format: ADME, organism-based; conditions: plasma
In short: (§1)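 Given as HCl or trifluoroacetate salts, intravenously (vehicle 20% DMSO/60% PEG400/20% H2O) and orally (vehicle PEG400); n = 3. AUC reported with the dose in mpk; oral bioavailability and plasma clearance are derived from these dosings.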

[5] = Oral bioavailability in rat; format: ADME, organism-based; conditions: in vivo; in short: as §1
[6] = Fraction unbound in human plasma; format: ADME, cell-free
[7] = AUC in dog; format: ADME, organism-based, Canis lupus familiaris; conditions: plasma; in short: as §1
[8] = Intrinsic clearance in human liver microsomes in presence of NADPH; format: ADME, Microsome
In short: (§2)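 Incubated with liver microsomes (rat, dog, rhesus or human) in the presence of NADPH. Intrinsic clearance is expressed in ml/min/kg.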

[9] = Intrinsic clearance in rat liver microsomes in presence of NADPH; format: ADME, Microsome; in short: as §2
[10] = Fraction unbound in dog plasma; format: ADME, cell-free, Canis lupus familiaris
[11] = Oral bioavailability in dog; format: ADME, organism-based, Canis lupus familiaris; conditions: in vivo; in short: as §1
[12] = Ratio of drug level from liver to plasma in po dosed rat after 6 hrs; format: ADME, organism-based
In short: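 Rats dosed orally; compound concentrations in liver and plasma measured 6 h after administration and expressed as a liver/plasma ratio.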

[13] = Fraction unbound in rat plasma; format: ADME, cell-free
[14] = Intrinsic clearance in rhesus monkey liver microsomes in presence of NADPH; format: ADME, Macaca mulatta, Microsome; in short: as §2
[15] = Plasma clearance in rat; format: ADME, organism-based; in short: as §1
[16] = Plasma clearance in dog; format: ADME, organism-based, Canis lupus familiaris; in short: as §1
[17] = Intrinsic clearance in dog liver microsomes in presence of NADPH; format: ADME, Canis lupus familiaris, Microsome; in short: as §2
[18] = Plasma clearance in rhesus monkey; format: ADME, organism-based, Macaca mulatta; in short: as §1
[19] = system: Hepatocyte; test: Metabolic stability in human hepatocytes after 4 hrs by HPLC; format: ADME, cell-based
In short: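 [3H]-labelled compound incubated 4 h with human hepatocytes. Analysis by HPLC with radiochromatographic detection.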

[20] = molecular target: Cytochrome P450 3A4 (Homo sapiens, UniProt P08684); test: Inhibition of CYP3A4 in human liver microsomes; format: ADME, Microsome
Chain of Cytochrome P450 3A4 (P08684 whole entry): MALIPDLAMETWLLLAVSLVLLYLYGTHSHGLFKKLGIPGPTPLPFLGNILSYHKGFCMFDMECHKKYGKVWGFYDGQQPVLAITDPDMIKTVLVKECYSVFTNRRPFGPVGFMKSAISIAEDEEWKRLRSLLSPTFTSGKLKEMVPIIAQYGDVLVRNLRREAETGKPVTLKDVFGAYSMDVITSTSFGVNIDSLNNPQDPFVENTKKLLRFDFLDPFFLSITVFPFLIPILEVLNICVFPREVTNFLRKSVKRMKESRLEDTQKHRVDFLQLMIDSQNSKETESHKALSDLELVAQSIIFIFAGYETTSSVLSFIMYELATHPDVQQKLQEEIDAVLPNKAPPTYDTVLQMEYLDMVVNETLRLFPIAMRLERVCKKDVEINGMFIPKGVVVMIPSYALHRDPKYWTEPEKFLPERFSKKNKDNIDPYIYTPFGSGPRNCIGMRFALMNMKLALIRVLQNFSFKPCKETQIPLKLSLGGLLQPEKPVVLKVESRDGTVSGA

[21] = AUC in rhesus monkey; format: ADME, organism-based, Macaca mulatta; conditions: plasma; in short: as §1
[22] = molecular target: T1, Nuclear receptor subfamily 1 group I member 2 (Homo sapiens, UniProt O75469); test: Activity at human PXR at 10 uM by reporter gene assay
T1 sequence (O75469 whole entry): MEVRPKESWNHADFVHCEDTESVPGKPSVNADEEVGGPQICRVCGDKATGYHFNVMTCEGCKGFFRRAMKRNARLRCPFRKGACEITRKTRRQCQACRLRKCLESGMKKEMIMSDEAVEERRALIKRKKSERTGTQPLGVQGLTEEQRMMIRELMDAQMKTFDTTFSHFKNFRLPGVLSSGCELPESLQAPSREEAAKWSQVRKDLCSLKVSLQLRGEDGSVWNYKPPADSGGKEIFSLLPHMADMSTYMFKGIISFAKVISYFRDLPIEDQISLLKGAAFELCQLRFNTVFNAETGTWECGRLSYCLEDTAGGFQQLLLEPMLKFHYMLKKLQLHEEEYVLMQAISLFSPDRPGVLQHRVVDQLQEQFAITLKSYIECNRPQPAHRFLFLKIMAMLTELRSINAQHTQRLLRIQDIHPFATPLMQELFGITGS

[23] = Metabolic stability in po dosed dog assessed as urinary excretion; format: ADME, organism-based, Canis lupus familiaris; conditions: urine, read-out: Stability
[24] = organism: Homo sapiens; test: Inhibition of human DNA polymerase
[25] = system: Canis familiaris; test: Cardiotoxicity in anesthetized dogs assessed as prolongation of QT interval up to 10 mg/kg; format: toxicity, organism-based, Canis lupus familiaris; design: dose 10 mg/kg; conditions: dog, in vivo
[26] = Metabolic stability in po dosed rat assessed as urinary excretion; format: ADME, organism-based; conditions: urine, read-out: Stability
[27] = Oral bioavailability in rhesus monkey; format: ADME, organism-based, Macaca mulatta; conditions: in vivo; in short: as §1
[28] = Metabolic stability in po dosed rat assessed as biliary excretion; format: ADME, organism-based; conditions: bile, read-out: Stability

IC50 [1]: 80 nM
EC50 [2]: 18900 nM
fraction unbound [3]: 0.003
SMILES: CN1Cc2ccccc2-c2c(C3CCCCC3)c3ccc(C(=O)O)cc3n2CC1=O

IC50 [1]: 48 nM
EC50 [2]: 180 nM
AUC [4]: 0.2 µM·h
bioavailability [5]: 10%
SMILES: CCN(CC)C1CCN(C(=O)Cn2c(-c3ccc(Cl)cc3)c(C3CCCCC3)c3ccc(C(=O)O)cc32)CC1

IC50 [1]: 77 nM
EC50 [2]: 540 nM
SMILES: COc1ccc2c(c1)N(CCN(C)C)CCCn1c-2c(C2CCCCC2)c2ccc(C(=O)O)cc21

IC50 [1]: 43 nM
EC50 [2]: 160 nM
SMILES: CN(C)CC1Cn2c(c(C3CCCCC3)c3ccc(C(=O)O)cc32)-c2ccccc2N1C (racemic)

IC50 [1]: 28 nM
SMILES: CN(C)CCN1CCn2c(c(C3CCCCC3)c3ccc(C(=O)O)cc32)-c2ccccc21

IC50 [1]: 35 nM
EC50 [2]: 100 nM
SMILES: COc1ccc2c(c1)CN(CCN(C)C)CCn1c-2c(C2CCCCC2)c2ccc(C(=O)O)cc21

IC50 [1]: 1920 nM
EC50 [2]: 13500 nM
SMILES: CN(C)CC1CN(C)c2ccccc2-c2c(C3CCCCC3)c3ccc(C(=O)O)cc3n21 (racemic)

IC50 [1]: 60 nM
fraction unbound [6]: 0.02
EC50 [2]: 170 nM
AUC [7]: 17.6 µM·h
CLint scaled [8]: 13 mL/min/kg
CLint scaled [9]: 16 mL/min/kg
fraction unbound [10]: 0.02
bioavailability [11]: 83%
Kp at 6 h [12]: 8
fraction unbound [13]: 0.02
AUC [4]: 4 µM·h
CLint scaled [14]: 42 mL/min/kg
clearance [15]: 12 mL/min/kg
clearance [16]: 3 mL/min/kg
CLint scaled [17]: 8 mL/min/kg
bioavailability [5]: 48%
SMILES: CN(C)CC(=O)N1CCn2c(c(C3CCCCC3)c3ccc(C(=O)O)cc32)-c2ccc(F)cc2C1

IC50 [1]: 27 nM
fraction unbound [6]: 0.03
clearance [18]: 22 mL/min/kg
Stability [19]: Stable
Activity [20]: Not Active
AUC [21]: 2 µM·h
Activity [22]: Not Active
AUC [7]: 23 µM·h
CLint scaled [8]: 5 mL/min/kg
CLint scaled [9]: 100 mL/min/kg
dose excreted [23]: < 1%
fraction unbound [10]: 0.03
bioavailability [11]: 74%
Kp at 6 h [12]: 16
fraction unbound [13]: 0.07
Activity [24]: inactive
AUC [4]: 4.2 µM·h
CLint scaled [14]: 51 mL/min/kg
clearance [15]: 61 mL/min/kg
dose excreted [26]: 1%
clearance [16]: 2.5 mL/min/kg
bioavailability [27]: 57%
CLint scaled [17]: 26 mL/min/kg
bioavailability [5]: 31%
dose excreted [28]: 4%
SMILES: CN(C)CCN1CCn2c(c(C3CCCCC3)c3ccc(C(=O)O)cc32)-c2ccccc2C1
Activity [25]: Non-toxic

IC50 [1]: 130 nM
EC50 [2]: 220 nM
SMILES: CN(C)CC(=O)N1CCn2c(c(C3CCCCC3)c3ccc(C(=O)O)cc32)-c2ccccc2C1

IC50 [1]: 860 nM
EC50 [2]: 1440 nM
SMILES: CN(C)CCN1Cc2ccccc2-c2c(C3CCCCC3)c3ccc(C(=O)O)cc3n2CCC1=O

IC50 [1]: 110 nM
EC50 [2]: 260 nM
SMILES: CN(C)CCN1Cc2ccccc2-c2c(C3CCCCC3)c3ccc(C(=O)O)cc3n2CC1=O

IC50 [1]: 430 nM
fraction unbound [3]: 0.029
SMILES: CN(C)C(=O)Cn1c(-c2ccccc2)c(C2CCCCC2)c2ccc(C(=O)O)cc21

IC50 [1]: 35 nM
EC50 [2]: 140 nM
SMILES: CN(C)CC1Cn2c(c(C3CCCCC3)c3ccc(C(=O)O)cc32)-c2ccccc2CN1C (racemic)

IC50 [1]: 130 nM
EC50 [2]: 410 nM
SMILES: CN(C)CCN1C(=O)Cn2c(c(C3CCCCC3)c3ccc(C(=O)O)cc32)-c2ccccc21

IC50 [1]: 55 nM
EC50 [2]: 290 nM
AUC [7]: 18.7 µM·h
CLint scaled [8]: 7 mL/min/kg
CLint scaled [9]: 43 mL/min/kg
bioavailability [11]: 67%
AUC [4]: 2.9 µM·h
CLint scaled [14]: 16 mL/min/kg
clearance [15]: 32 mL/min/kg
clearance [16]: 2.9 mL/min/kg
CLint scaled [17]: 6 mL/min/kg
bioavailability [5]: 83%
SMILES: COc1ccc2c(c1)CN(C)CCn1c-2c(C2CCCCC2)c2ccc(C(=O)O)cc21

IC50 [1]: 170 nM
EC50 [2]: 890 nM
SMILES: CN1CCn2c(c(C3CCCCC3)c3ccc(C(=O)O)cc32)-c2ccccc2C1
